These results are taken from ChEMBL document CHEMBL4033716, “The impact of the halogen bonding on D2 and 5-HT1A/5-HT7 receptor activity of azinesulfonamides of 4-[(2-ethyl)piperidinyl-1-yl]phenylpiperazines with antipsychotic and antidepressant properties” (Bioorg Med Chem, 2017).

Broadly, the Ki is a measure of affinity in units of concentration, obtained from inhibition or displacement. For orientation: inhibition means the share of the control response that was lost under treatment.

Assay [1] concerns the target T1, D(2) dopamine receptor (Homo sapiens, UniProt P14416). The assay is described as follows: Displacement of [3H]-Raclopride from human dopamine D2L receptor expressed in HEK293 cell membranes after 1 hr by microbeta liquid scintillation counting analysis. In a few lines: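 HEK293 membranes expressing human D2L. Incubated 1 h at 37°C, rapid filtration. 1 µM (+)butaclamol defined nonspecific binding. Triplicates at 7–8 concentrations, 10⁻¹¹–10⁻⁴ M. Ki via Cheng-Prusoff, ≥3 experiments.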
On the technique in general: Displacement assays read how much labelled ligand stays bound in the presence of the test substance.

Assay [2] concerns the target T2, 5-hydroxytryptamine receptor 7 (Homo sapiens, UniProt P34969). The assay can be described thus: Displacement of [3H]-5-CT from human 5-HT7 receptor expressed in HEK293 cell membranes after 1 hr by microbeta liquid scintillation counting analysis. In a few lines: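 Membranes from HEK293 pellets stably expressing human 5-HT7b, homogenized and centrifuged twice at 35 000 g (4°C) with 15 min 37°C incubation between. Buffer 50 mM Tris-HCl, 4 mM MgCl₂, 10 μM pargyline, 0.1% ascorbate. Incubated 1 h at 37°C, then filtered. Nonspecific binding defined with 10 µM 5-HT. Triplicates at 7–8 concentrations (10⁻¹¹–10⁻⁴ M). Ki by Cheng-Prusoff, ≥3 experiments.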

The target of assay [3] is T3, 5-hydroxytryptamine receptor 1A (Homo sapiens, UniProt P08908).
T3 sequence (P08908 whole entry): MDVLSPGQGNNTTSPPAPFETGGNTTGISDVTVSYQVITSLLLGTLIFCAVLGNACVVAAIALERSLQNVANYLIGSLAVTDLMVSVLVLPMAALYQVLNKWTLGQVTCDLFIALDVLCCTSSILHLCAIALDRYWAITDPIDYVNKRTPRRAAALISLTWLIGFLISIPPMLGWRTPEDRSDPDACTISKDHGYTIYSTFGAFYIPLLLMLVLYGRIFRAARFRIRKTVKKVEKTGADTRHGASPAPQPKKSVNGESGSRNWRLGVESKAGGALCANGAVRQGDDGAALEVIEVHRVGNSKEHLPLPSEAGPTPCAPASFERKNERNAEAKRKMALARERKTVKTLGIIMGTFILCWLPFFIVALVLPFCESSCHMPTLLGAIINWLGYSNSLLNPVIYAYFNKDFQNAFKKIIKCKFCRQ
The assay can be described thus: Displacement of [3H]-8-OH-DPAT from human 5-HT1A receptor expressed in HEK293 cell membranes after 1 hr by microbeta liquid scintillation counting analysis. In a few lines:
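HEK293 membranes with stably expressed human 5-HT1A, washed by two 35 000 g spins. Buffer 50 mM Tris-HCl, 0.1 mM EDTA, 4 mM MgCl₂, 10 μM pargyline, 0.1% ascorbate. Incubated 1 h at room temperature, then rapid filtration. 10 µM 5-HT defined nonspecific binding. Tested in triplicate over 10⁻¹¹–10⁻⁴ M (7–8 concentrations). Ki via Cheng-Prusoff, mean of ≥3 experiments.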

Assay [4] deals with 5-hydroxytryptamine receptor 6 (Homo sapiens, UniProt P50406). The assay is described as follows: Displacement of [3H]-LSD from human 5-HT6 receptor expressed in HEK293 cell membranes after 1 hr by microbeta liquid scintillation counting analysis. In a few lines:
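Human 5-HT6 stably expressed in HEK293; cell membranes washed by two 35 000 g spins. Buffer 50 mM Tris-HCl, 0.5 mM EDTA, 4 mM MgCl₂. Incubated 1 h at 37°C, filtered. Nonspecific binding with 10 µM methiothepine. 7–8 concentrations (10⁻¹¹–10⁻⁴ M) in triplicate. Ki by Cheng-Prusoff, ≥3 experiments.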

Assay [5] concerns the target 5-hydroxytryptamine receptor 2A (Homo sapiens, UniProt P28223). The assay is described as follows: Displacement of [3H]-Ketanserin from human 5-HT2A receptor expressed in HEK293 cell membranes after 1 hr by microbeta liquid scintillation counting analysis. In a few lines: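 Competition binding on membranes from HEK293 cells stably expressing human 5-HT2A, prepared by homogenization and two 35 000 g centrifugations. Incubated 1 h at 37°C, then filtered and counted. Triplicate points at 7–8 concentrations, 10⁻¹¹–10⁻⁴ M. Ki from Cheng-Prusoff, ≥3 separate experiments.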

Assay [6] concerns Mus musculus. The assay can be described thus: Antidepressant-like activity in Swiss albino mouse assessed as decrease in immobility time at 1.25 mg/kg, ip for 30 mins measured last 4 mins of 6 mins test by forced swim test relative to control. Also noted: scale not given: the % may be the effect or the level left. The assay is classed as functional. In a few lines:
(§1)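 Male Swiss albino mice (22–26 g), used once, observer blind. Drugs dissolved in distilled water, given i.p. at 10 ml/kg: test compounds 60 min, citalopram 30 min before testing; controls got vehicle. Mice placed 6 min in a cylinder with 10 cm water at 23–25°C; immobility scored over the last 4 min. 7–12 mice/group; one-way ANOVA then Bonferroni.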

The test system of assay [7] is Mus musculus. The assay is described as follows: Antipsychotic activity in CD-1 mouse assessed as inhibition of dizocilpine-induced hyperlocomotor activity at 0.5 mg/kg, ip pretreated with dizocilpine for 15 mins followed by compound administration for 60 mins. The assay is classed as functional, organism-based. In a few lines: (§2)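 Male CD-1 mice, tested in the light phase, observer blind. Test compounds i.p. 60 min and MK-801 i.p. 15 min before testing, in distilled water at 10 ml/kg; vehicle controls. After 30 min cage habituation, ambulation recorded by activity monitor for 1 h in 5-min bins. 8–10 animals/group; mean ± SEM, one-way ANOVA with Bonferroni test.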

Assay [8] relates to Mus musculus. The assay can be described thus: Antipsychotic activity in CD-1 mouse assessed as inhibition of MK-801-induced hyperlocomotor activity administered ip pretreated with MK-801 for 15 mins followed by compound treatment for 60 mins. The assay is classed as functional. As to conditions: CD-1, ip, read-out: MED. In a few lines:
as §2

Assay [9] concerns Mus musculus. The assay can be described thus: Antipsychotic activity in CD-1 mouse assessed as inhibition of MK-801-induced hyperlocomotor activity at 2.5 to 30 mg/kg, ip pretreated with MK-801 for 15 mins followed by compound administration for 60 mins. Format: functional, organism-based. In a few lines: as §2
The test system of assay [10] is Mus musculus. The assay is described as follows: Antidepressant-like activity in Swiss albino mouse assessed as decrease in immobility time administered ip for 30 mins measured last 4 mins of 6 mins test by forced swim test relative to control. Format: functional. As to conditions: read-out: MED. In a few lines: as §1
Assay [11] has as its target T1, D(2) dopamine receptor. The assay can be described thus: Antagonist activity at human dopamine D2 receptor expressed in HEK293 cells at 1 uM assessed as inhibition of dopamine-induced cAMP production. The assay is classed as functional, cell-based. In a few lines:
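Cellular cAMP antagonist assay run by a contract lab on HEK293 cells stably expressing human D2 receptor. Compound tested at 10⁻⁶ M. Result given as % inhibition of the control agonist response to dopamine 30 nM.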
Background: Cyclic AMP is a second messenger, typically raised through Gs and lowered through Gi signalling.

In assay [12] the target is T2, 5-hydroxytryptamine receptor 7. The assay is described as follows: Antagonist activity at human 5-HT7 receptor expressed in CHOK1 cells assessed as inhibition of serotonin-induced cAMP production at 1 uM after 30 mins by HTRF assay. Format: functional, cell-based. In a few lines: (§3)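 Cellular cAMP functional antagonist assay run by a contract lab. Human 5-HT7 receptor was stably expressed in CHO cells, and human 5-HT1A in HEK293 cells. Read-out was % inhibition of the control agonist response.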

In assay [13] the test system is Mus musculus. The assay can be described thus: Antipsychotic activity in CD-1 mouse assessed as inhibition of MK-801-induced hyperlocomotor activity at 5 to 20 mg/kg, ip pretreated with MK-801 for 15 mins followed by compound administration for 60 mins. The assay is classed as functional, organism-based. In a few lines: as §2
The target of assay [14] is T4, 5-hydroxytryptamine receptor 1A (Homo sapiens) (UniProt P08908).
T4 sequence (whole entry): T3 sequence (P08908 whole entry)
The assay can be described thus: Antagonist activity at human 5-HT1A receptor expressed in HEK293 cells assessed as inhibition of 8-OH-DPAT-induced cAMP production at 1 uM by fluorescence assay. The assay is classed as functional, cell-based. In a few lines: as §3

Assay [15] concerns Mus musculus. The assay can be described thus: Antidepressant-like activity in Swiss albino mouse assessed as decrease in immobility time at 0.625 mg/kg measured last 4 mins of 6 mins test by forced swim test relative to control. Details: scale not given: the % may be the effect or the level left. The assay is classed as functional. In a few lines: as §1
Assay [16] relates to Mus musculus. The assay can be described thus: Antipsychotic activity in CD-1 mouse assessed as inhibition of MK-801-induced hyperlocomotor activity at 10 to 20 mg/kg, ip pretreated with MK-801 for 15 mins followed by compound administration for 60 mins. Format: functional, organism-based. In a few lines: as §2

Activity calls are given as the source filed them. The rule behind the calls is not given here.

Sequence of 5-hydroxytryptamine receptor 2A (P28223 whole entry): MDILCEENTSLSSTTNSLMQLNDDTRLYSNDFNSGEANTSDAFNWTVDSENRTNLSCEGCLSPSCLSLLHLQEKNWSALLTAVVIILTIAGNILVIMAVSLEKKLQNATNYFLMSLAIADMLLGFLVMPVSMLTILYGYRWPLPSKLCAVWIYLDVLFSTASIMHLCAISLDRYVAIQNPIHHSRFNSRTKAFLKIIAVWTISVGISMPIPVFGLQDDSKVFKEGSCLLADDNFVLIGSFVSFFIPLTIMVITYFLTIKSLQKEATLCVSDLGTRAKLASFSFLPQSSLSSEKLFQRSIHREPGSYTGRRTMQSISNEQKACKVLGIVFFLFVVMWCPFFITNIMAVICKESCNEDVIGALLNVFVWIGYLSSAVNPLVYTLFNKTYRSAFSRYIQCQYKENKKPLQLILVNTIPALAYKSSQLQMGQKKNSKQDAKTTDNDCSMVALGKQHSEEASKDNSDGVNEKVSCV
T1 sequence (P14416 whole entry): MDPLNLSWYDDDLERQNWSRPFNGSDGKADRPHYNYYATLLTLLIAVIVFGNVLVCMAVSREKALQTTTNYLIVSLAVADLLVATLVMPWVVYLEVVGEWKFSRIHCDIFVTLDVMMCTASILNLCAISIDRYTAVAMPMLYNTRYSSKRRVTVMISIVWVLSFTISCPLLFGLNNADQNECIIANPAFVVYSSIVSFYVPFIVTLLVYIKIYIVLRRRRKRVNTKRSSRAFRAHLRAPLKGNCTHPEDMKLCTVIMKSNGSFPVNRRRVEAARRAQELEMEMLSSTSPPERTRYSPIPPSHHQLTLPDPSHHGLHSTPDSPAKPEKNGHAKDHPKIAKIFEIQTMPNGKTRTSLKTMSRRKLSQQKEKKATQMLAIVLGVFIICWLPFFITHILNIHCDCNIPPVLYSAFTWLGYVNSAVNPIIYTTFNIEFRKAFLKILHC
Sequence of 5-hydroxytryptamine receptor 6 (P50406 whole entry): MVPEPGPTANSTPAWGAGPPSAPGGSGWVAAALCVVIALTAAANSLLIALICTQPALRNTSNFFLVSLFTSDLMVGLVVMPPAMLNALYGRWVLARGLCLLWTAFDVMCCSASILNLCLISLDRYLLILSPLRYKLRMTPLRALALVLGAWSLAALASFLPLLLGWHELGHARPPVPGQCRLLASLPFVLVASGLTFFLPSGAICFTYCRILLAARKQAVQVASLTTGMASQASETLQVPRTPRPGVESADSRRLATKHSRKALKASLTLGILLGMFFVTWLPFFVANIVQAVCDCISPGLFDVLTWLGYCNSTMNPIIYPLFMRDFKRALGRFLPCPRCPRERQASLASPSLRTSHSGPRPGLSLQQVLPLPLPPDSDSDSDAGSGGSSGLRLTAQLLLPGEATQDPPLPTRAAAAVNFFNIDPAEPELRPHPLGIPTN
T2 sequence (P34969 whole entry): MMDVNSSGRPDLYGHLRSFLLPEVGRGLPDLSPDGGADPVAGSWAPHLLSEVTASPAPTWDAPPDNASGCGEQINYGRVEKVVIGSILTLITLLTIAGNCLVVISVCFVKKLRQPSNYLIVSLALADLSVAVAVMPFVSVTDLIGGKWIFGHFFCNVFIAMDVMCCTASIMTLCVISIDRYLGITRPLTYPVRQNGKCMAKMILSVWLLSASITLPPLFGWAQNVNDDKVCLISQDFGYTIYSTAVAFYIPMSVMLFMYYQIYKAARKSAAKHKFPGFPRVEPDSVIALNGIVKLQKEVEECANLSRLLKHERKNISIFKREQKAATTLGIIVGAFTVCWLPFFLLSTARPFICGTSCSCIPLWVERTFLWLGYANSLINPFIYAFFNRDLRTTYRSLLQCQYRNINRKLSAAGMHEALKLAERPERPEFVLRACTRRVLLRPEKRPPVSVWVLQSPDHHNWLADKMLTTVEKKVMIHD

Consider `O=S(=O)(c1cncc2ccccc12)N1CCC(CCN2CCN(c3ccccc3)CC2)CC1`, for which the Ki is 1220 nM in assay [1]; 174 nM in assay [2]; 543 nM in assay [3]; 2410 nM in assay [4]; 410 nM in assay [5].
In the same order, the values of `O=S(=O)(c1cncc2ccccc12)N1CCC(CCN2CCN(c3cccc(F)c3)CC2)CC1` are 1010 nM, 142 nM, 370 nM, 3800 nM and 691 nM.
For `CN(C)CCCC1(c2ccc(F)cc2)OCc2cc(C#N)ccc21` (stereo unspecified) [CITALOPRAM], in assay [6], the Activity turned out to be 28%.
In the case of `O=S(=O)(c1cncc2ccccc12)N1CCC(CCN2CCN(c3cccc(C(F)(F)F)c3)CC2)CC1`, the Ki was found to be 148 nM in assay [1]; 52 nM in [2]; 30 nM in assay [3]; 1020 nM in [4]; 161 nM in assay [5].
In the same order, the values of `O=S(=O)(c1cccc2ncccc12)N1CCC(CCN2CCN(c3cccc(Cl)c3)CC2)CC1` are 76 nM, 37 nM, 54 nM, 445 nM and 197 nM.
Turning to `O=C1CCc2ccc(OCCCCN3CCN(c4cccc(Cl)c4Cl)CC3)cc2N1`, in assay [7], the inhibition result is “Active”.
`O=S(=O)(c1cncc2ccccc12)N1CCC(CCN2CCN(c3ccc(F)cc3)CC2)CC1`: the inhibition constant (Ki) was 418 nM in [1]; 14 nM in assay [2]; 975 nM in [3]; 1860 nM in [4]; 156 nM in assay [5].
For the compound `O=S(=O)(c1cncc2ccccc12)N1CCC(CCN2CCN(c3ccc(Cl)cc3)CC2)CC1`, the minimal effective dose was 5 mg/kg in [8] and 30 mg/kg in [10]. Further, in [9], the inhibition result is “Active”.
Turning to `O=S(=O)(c1cccc2ncccc12)N1CCC(CCN2CCN(c3ccc(Cl)cc3)CC2)CC1`, the inhibition constant Ki stood at 141 nM in [1]; 37 nM in [2]; 740 nM in assay [3]; 1020 nM in [4]; 152 nM in assay [5].
In the case of `O=S(=O)(c1cncc2ccccc12)N1CCC(CCN2CCN(c3cccc(Cl)c3Cl)CC2)CC1`, the figures for the inhibition in assay [11], in assay [12] and in assay [14] were 79%, 75% and 64%, respectively. The Ki worked out at 30 nM in [1]; 39 nM in assay [2]; 29 nM in assay [3]; 309 nM in assay [4]; 371 nM in [5]. For the same compound, in assay [13], the inhibition result was “inactive”.
As for `O=S(=O)(c1cccc2ncccc12)N1CCC(CCN2CCN(c3cccc(Cl)c3Cl)CC2)CC1`, the Activity in [15] worked out at 23%. Moreover, the inhibition in assay [11] came out at 88%; in assay [12], 69%; in assay [14], 63%. The minimal effective dose in assay [8] is 10 mg/kg; in [10] (in the assay text read “for 60 mins” for “for 30 mins”) it was 0.625 mg/kg. Further, the inhibition constant (Ki) turned out to be 36 nM in assay [1]; 55 nM in [2]; 45 nM in assay [3]; 401 nM in [4]; 286 nM in assay [5]. Moreover, in assay [16], the inhibition result is “Active”.
With `O=S(=O)(c1cccc2ncccc12)N1CCC(CCN2CCN(c3ccc(F)cc3)CC2)CC1`, the inhibition constant Ki stood at 223 nM in [1]; 29 nM in [2]; 759 nM in assay [3]; 1460 nM in assay [4]; 139 nM in [5].
Turning to `O=S(=O)(c1cccc2ncccc12)N1CCC(CCN2CCN(c3ccc(Cl)c(Cl)c3)CC2)CC1`, the Ki in [1] was 121 nM; in assay [2], 52 nM; in assay [3], 257 nM; in assay [4] it was 791 nM; in [5], 336 nM.
For `O=S(=O)(c1cccc2ncccc12)N1CCC(CCN2CCN(c3cccc(F)c3)CC2)CC1`, the Ki turned out to be 1820 nM in assay [1]; 165 nM in assay [2]; 609 nM in [3]; 8280 nM in assay [4]; 665 nM in [5].
As to `O=S(=O)(c1cccc2ncccc12)N1CCC(CCN2CCN(c3ccccc3)CC2)CC1`, the Ki in assay [1] amounted to 1240 nM; in [2], 209 nM; in [3], 749 nM; in [4], 6710 nM; in assay [5], 646 nM.
Regarding `O=S(=O)(c1cncc2ccccc12)N1CCC(CCN2CCN(c3ccc(Cl)c(Cl)c3)CC2)CC1`, the Ki in assay [1] was determined as 145 nM; in assay [2], 36 nM; in [3] it was 324 nM; in assay [4], 1040 nM; in assay [5], 179 nM.
For the compound `O=S(=O)(c1cccc2ncccc12)N1CCC(CCN2CCN(c3cccc(C(F)(F)F)c3)CC2)CC1`, the Ki was 149 nM in assay [1]; 56 nM in assay [2]; 40 nM in [3]; 640 nM in [4]; 530 nM in assay [5].
